Experimental data from ChEMBL document CHEMBL1255404, “Spread of OXA-48-encoding plasmid in Turkey and beyond” (2010).
≈ marks a conversion by molar mass, not a printed value.

What was measured:
Assay type in all cases: functional
Klebsiella pneumoniae [1] = test: Antimicrobial activity against Klebsiella pneumoniae isolate KpL expressing beta-lactamase OXA-48 by Etest method
Klebsiella pneumoniae [2] = test: Antimicrobial activity against Klebsiella pneumoniae isolate Kp11978 expressing beta-lactamase OXA-48, SHV-2a and TEM-1 by Etest method
Escherichia coli [3] = test: Antimicrobial activity against Escherichia coli isolate J53 harboring pA-1 containing beta-lactamase OXA-48 located within transposon Tn1999 by Etest method
Outline: (§1)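 β-Lactam MICs read with Etest strips. Strains are E. coli J53 recipient and J53 transconjugants carrying OXA-48-positive plasmids recovered from clinical enterobacterial isolates.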

Klebsiella pneumoniae [4] = test: Antimicrobial activity against Klebsiella pneumoniae isolate KpB expressing OXA-48 and CTX-M-15 by Etest method
Escherichia coli [5] = test: Antimicrobial activity against Escherichia coli isolate J53 harboring pBb containing beta-lactamase OXA-48 located within transposon Tn1999.2 by Etest method; outline: as §1
Klebsiella pneumoniae [6] = test: Antimicrobial activity against Klebsiella pneumoniae isolate Kp3A expressing beta-lactamase OXA-48 by Etest method
Outline: (§2)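 MICs of β-lactams read from Etest strips. The test organisms are carbapenem-resistant, OXA-48-positive clinical Enterobacteriaceae isolates recovered from Turkey, Lebanon, Egypt, France and Belgium.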

Escherichia coli [7] = test: Antimicrobial activity against Escherichia coli isolate J53 harboring p3A containing beta-lactamase OXA-48 located within transposon Tn1999 by Etest method; outline: as §1
Klebsiella pneumoniae [8] = test: Antimicrobial activity against Klebsiella pneumoniae isolate Kp4A expressing beta-lactamase OXA-48 and CTX-M-15 by Etest method
Klebsiella pneumoniae [9] = test: Antimicrobial activity against Klebsiella pneumoniae isolate Kp5A expressing beta-lactamase OXA-48 and SHV-5 by Etest method
Klebsiella pneumoniae [10] = test: Antimicrobial activity against Klebsiella pneumoniae isolate Kp6A expressing beta-lactamase OXA-48 and TEM-150 by Etest method
Escherichia coli [11] = test: Antimicrobial activity against Escherichia coli isolate J53 harboring p4A containing beta-lactamase OXA-48 located within transposon Tn1999 by Etest method; outline: as §1
Escherichia coli [12] = test: Antimicrobial activity against Escherichia coli isolate J53 harboring p5A containing beta-lactamase OXA-48 located within transposon Tn1999 by Etest method; outline: as §1
Escherichia coli [13] = test: Antimicrobial activity against Escherichia coli isolate J53 harboring p6A containing beta-lactamase OXA-48 located within transposon Tn1999 by Etest method; outline: as §1
Klebsiella pneumoniae [14] = test: Antimicrobial activity against Klebsiella pneumoniae isolate Kp7A expressing beta-lactamase OXA-48 by Etest method; outline: as §2
Escherichia coli [15] = test: Antimicrobial activity against Escherichia coli isolate J53 harboring p7A containing beta-lactamase OXA-48 located within transposon Tn1999 by Etest method; outline: as §1
Klebsiella pneumoniae [16] = test: Antimicrobial activity against Klebsiella pneumoniae isolate KpI-1 expressing beta-lactamase OXA-48 and CTX-M-15 by Etest method
Klebsiella pneumoniae [17] = test: Antimicrobial activity against Klebsiella pneumoniae isolate KpI-2 expressing beta-lactamase OXA-48 and CTX-M-15 by Etest method
Escherichia coli [18] = test: Antimicrobial activity against Escherichia coli isolate J53 harboring pI-1 containing beta-lactamase OXA-48 located within transposon Tn1999.2 by Etest method; outline: as §1
Escherichia coli [19] = test: Antimicrobial activity against Escherichia coli isolate J53 harboring pI-2 containing beta-lactamase OXA-48 located within transposon Tn1999.2 by Etest method; outline: as §1
Klebsiella pneumoniae [20] = test: Antimicrobial activity against Klebsiella pneumoniae isolate KpBIC expressing beta-lactamase OXA-48 by Etest method; outline: as §2
Escherichia coli [21] = test: Antimicrobial activity against Escherichia coli isolate TOP10 harboring pBIC containing beta-lactamase OXA-48 located within transposon Tn1999.2 by Etest method
Outline: (§3)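 β-Lactam MICs read with Etest strips. Strains are E. coli TOP10 host and TOP10 transformants made with plasmid DNA extract when conjugation failed. Transformants were selected on LB agar with ticarcillin 50 μg/ml.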

Klebsiella pneumoniae [22] = test: Antimicrobial activity against Klebsiella pneumoniae isolate KpE expressing beta-lactamase OXA-48 and CTX-M-15 by Etest method
Escherichia coli [23] = test: Antimicrobial activity against Escherichia coli isolate J53 harboring pE containing beta-lactamase OXA-48 located within transposon Tn1999.2 by Etest method; outline: as §1
Klebsiella pneumoniae [24] = test: Antimicrobial activity against Klebsiella pneumoniae isolate KpBEL expressing beta-lactamase OXA-48 by Etest method; outline: as §2
Escherichia coli [25] = test: Antimicrobial activity against Escherichia coli isolate J53 harboring pBEL containing beta-lactamase OXA-48 located within transposon Tn1999.2 by Etest method; outline: as §1
Escherichia coli [26] = test: Antimicrobial activity against Escherichia coli isolate J53 harboring pL containing beta-lactamase OXA-48 located within transposon Tn1999.2 by Etest method; outline: as §1
Providencia rettgeri = test: Antimicrobial activity against Providencia rettgeri isolate expressing beta-lactamase OXA-48 and TEM-101 by Etest method
Escherichia coli [27] = test: Antimicrobial activity against Escherichia coli isolate TOP10 harboring pPR containing beta-lactamase and TEM-101 by Etest method; outline: as §3
Enterobacter cloacae [28] = test: Antimicrobial activity against Enterobacter cloacae isolate 1 expressing beta-lactamase OXA-48 and SHV-5 by Etest method
Escherichia coli [29] = test: Antimicrobial activity against Escherichia coli isolate J53 harboring pEnc1 containing beta-lactamase OXA-48 located within transposon Tn1999 by Etest method; outline: as §1
Enterobacter cloacae [30] = test: Antimicrobial activity against Enterobacter cloacae isolate 2 expressing beta-lactamase OXA-48 and SHV-5 by Etest method
Escherichia coli [31] = test: Antimicrobial activity against Escherichia coli isolate J53 harboring pEnc2 containing beta-lactamase OXA-48 located within transposon Tn1999 by Etest method; outline: as §1
Citrobacter freundii = test: Antimicrobial activity against Citrobacter freundii isolate expressing beta-lactamase OXA-48 by Etest method
Escherichia coli [32] = test: Antimicrobial activity against Escherichia coli isolate J53 harboring pCF containing beta-lactamase OXA-48 located within transposon Tn1999 by Etest method; outline: as §1
Escherichia coli [33] = test: Antimicrobial activity against Escherichia coli isolate A expressing beta-lactamase OXA-48 and TEM-150 by Etest method
Escherichia coli [34] = test: Antimicrobial activity against Escherichia coli isolate J53 harboring pEcA containing beta-lactamase OXA-48 located within transposon Tn1999.2 by Etest method; outline: as §1
Escherichia coli [35] = test: Antimicrobial activity against Escherichia coli isolate J53 by Etest method; outline: as §1
Escherichia coli [36] = test: Antimicrobial activity against Escherichia coli isolate TOP10 by Etest method; outline: as §3

Structure (SMILES)	MIC (Klebsiella pneumoniae [1]) [µg/mL]	MIC (Klebsiella pneumoniae [2]) [µg/mL]	MIC (Escherichia coli [3]) [µg/mL]	MIC (Klebsiella pneumoniae [4]) [µg/mL]	MIC (Escherichia coli [5]) [µg/mL]	MIC (Klebsiella pneumoniae [6]) [µg/mL]	MIC (Escherichia coli [7]) [µg/mL]	MIC (Klebsiella pneumoniae [8]) [µg/mL]	MIC (Klebsiella pneumoniae [9]) [µg/mL]	MIC (Klebsiella pneumoniae [10]) [µg/mL]	MIC (Escherichia coli [11]) [µg/mL]	MIC (Escherichia coli [12]) [µg/mL]	MIC (Escherichia coli [13]) [µg/mL]	MIC (Klebsiella pneumoniae [14]) [µg/mL]	MIC (Escherichia coli [15]) [µg/mL]	MIC (Klebsiella pneumoniae [16]) [µg/mL]	MIC (Klebsiella pneumoniae [17]) [µg/mL]	MIC (Escherichia coli [18]) [µg/mL]	MIC (Escherichia coli [19]) [µg/mL]	MIC (Klebsiella pneumoniae [20]) [µg/mL]	other results
CO/N=C(\C(=O)N[C@@H]1C(=O)N2C(C(=O)O)=C(COC(C)=O)CS[C@H]12)c1csc(N)n1 [CEFOTAXIME]	1.5 (≈ 3.29 µM)	64 (≈ 141 µM)	0.06 (≈ 0.132 µM)	> 512	0.5 (≈ 1.1 µM)	1 (≈ 2.2 µM)	0.5 (≈ 1.1 µM)	64 (≈ 141 µM)	64 (≈ 141 µM)	64 (≈ 141 µM)	0.12 (≈ 0.263 µM)	0.12 (≈ 0.263 µM)	0.12 (≈ 0.263 µM)	0.5 (≈ 1.1 µM)	0.5 (≈ 1.1 µM)	64 (≈ 141 µM)	64 (≈ 141 µM)	0.12 (≈ 0.263 µM)	0.12 (≈ 0.263 µM)	0.5 (≈ 1.1 µM)	MIC (Escherichia coli [21]): 0.5 µg/mL (≈ 1.1 µM); MIC (Klebsiella pneumoniae [22]): 64 µg/mL (≈ 141 µM); MIC (Escherichia coli [23]): 0.12 µg/mL (≈ 0.263 µM); MIC (Klebsiella pneumoniae [24]): 0.12 µg/mL (≈ 0.263 µM); MIC (Escherichia coli [25]): 0.12 µg/mL (≈ 0.263 µM); MIC (Escherichia coli [26]): 0.25 µg/mL (≈ 0.549 µM); MIC (Providencia rettgeri): 64 µg/mL (≈ 141 µM); MIC (Escherichia coli [27]): 32 µg/mL (≈ 70.3 µM); MIC (Enterobacter cloacae [28]): > 512 µg/mL; MIC (Escherichia coli [29]): 0.25 µg/mL (≈ 0.549 µM); MIC (Enterobacter cloacae [30]): 512 µg/mL (≈ 1120 µM); MIC (Escherichia coli [31]): 0.25 µg/mL (≈ 0.549 µM); MIC (Citrobacter freundii): 64 µg/mL (≈ 141 µM); MIC (Escherichia coli [32]): 0.12 µg/mL (≈ 0.263 µM); MIC (Escherichia coli [33]): 64 µg/mL (≈ 141 µM); MIC (Escherichia coli [34]): 0.12 µg/mL (≈ 0.263 µM); MIC (Escherichia coli [35]): 0.06 µg/mL (≈ 0.132 µM); MIC (Escherichia coli [36]): 0.06 µg/mL (≈ 0.132 µM)
CO[C@@]1(NC(=O)Cc2cccs2)C(=O)N2C(C(=O)O)=C(COC(N)=O)CS[C@@H]21 [CEFOXITIN]	8 (≈ 18.7 µM)	128 (≈ 299 µM)	2 (≈ 4.68 µM)	128 (≈ 299 µM)	4 (≈ 9.36 µM)	2 (≈ 4.68 µM)	2 (≈ 4.68 µM)	128 (≈ 299 µM)	128 (≈ 299 µM)	128 (≈ 299 µM)	2 (≈ 4.68 µM)	2 (≈ 4.68 µM)	2 (≈ 4.68 µM)	128 (≈ 299 µM)	2 (≈ 4.68 µM)	128 (≈ 299 µM)	128 (≈ 299 µM)	2 (≈ 4.68 µM)	2 (≈ 4.68 µM)	128 (≈ 299 µM)	MIC (Escherichia coli [21]): 2 µg/mL (≈ 4.68 µM); MIC (Klebsiella pneumoniae [22]): 128 µg/mL (≈ 299 µM); MIC (Escherichia coli [23]): 2 µg/mL (≈ 4.68 µM); MIC (Klebsiella pneumoniae [24]): 2 µg/mL (≈ 4.68 µM); MIC (Escherichia coli [25]): 2 µg/mL (≈ 4.68 µM); MIC (Escherichia coli [26]): 2 µg/mL (≈ 4.68 µM); MIC (Providencia rettgeri): 128 µg/mL (≈ 299 µM); MIC (Escherichia coli [27]): 4 µg/mL (≈ 9.36 µM); MIC (Enterobacter cloacae [28]): > 512 µg/mL; MIC (Escherichia coli [29]): 2 µg/mL (≈ 4.68 µM); MIC (Enterobacter cloacae [30]): 512 µg/mL (≈ 1200 µM); MIC (Escherichia coli [31]): 2 µg/mL (≈ 4.68 µM); MIC (Citrobacter freundii): 128 µg/mL (≈ 299 µM); MIC (Escherichia coli [32]): 2 µg/mL (≈ 4.68 µM); MIC (Escherichia coli [33]): 128 µg/mL (≈ 299 µM); MIC (Escherichia coli [34]): 2 µg/mL (≈ 4.68 µM); MIC (Escherichia coli [35]): 2 µg/mL (≈ 4.68 µM); MIC (Escherichia coli [36]): 4 µg/mL (≈ 9.36 µM)
